From the M2OR odorant receptor database

How the values were obtained:
Conditions in all cases: stereoisomer not certain
[1] = biological target: T1, OR10H3 (Homo sapiens) (UniProt O60404)
T1 sequence (whole entry): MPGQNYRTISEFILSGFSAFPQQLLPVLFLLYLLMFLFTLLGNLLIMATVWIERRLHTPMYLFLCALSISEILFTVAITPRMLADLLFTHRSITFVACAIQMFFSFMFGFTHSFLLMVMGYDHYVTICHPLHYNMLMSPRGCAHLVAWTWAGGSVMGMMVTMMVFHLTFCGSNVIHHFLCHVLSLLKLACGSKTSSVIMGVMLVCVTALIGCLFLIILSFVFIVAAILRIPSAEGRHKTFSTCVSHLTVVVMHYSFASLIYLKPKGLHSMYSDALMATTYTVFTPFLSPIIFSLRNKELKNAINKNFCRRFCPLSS
How it was run: (§1)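 Whether a receptor–molecule pair is responsive (active) rests on the original authors' judgment that its measured signal was statistically different from baseline. Pairs without that judgment are non-responsive (inactive). Sources used varied assay methods, commonly transient luciferase assays in mammalian cell lines.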

[2] = biological target: T2, OR10H4 (Homo sapiens) (UniProt Q8NGA5)
T2 sequence (whole entry): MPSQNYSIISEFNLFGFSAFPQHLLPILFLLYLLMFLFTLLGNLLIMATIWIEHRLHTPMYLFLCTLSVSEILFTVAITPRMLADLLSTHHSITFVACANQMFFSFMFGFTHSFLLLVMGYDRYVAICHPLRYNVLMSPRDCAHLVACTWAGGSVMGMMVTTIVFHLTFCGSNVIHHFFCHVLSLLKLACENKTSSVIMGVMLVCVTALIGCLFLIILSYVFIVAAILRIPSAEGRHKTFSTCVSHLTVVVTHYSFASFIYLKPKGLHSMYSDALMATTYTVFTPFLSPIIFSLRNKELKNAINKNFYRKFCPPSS
How it was run: as §1

[3] = biological target: T3, OR10H5 (Homo sapiens) (UniProt Q8NGA6)
T3 sequence (whole entry): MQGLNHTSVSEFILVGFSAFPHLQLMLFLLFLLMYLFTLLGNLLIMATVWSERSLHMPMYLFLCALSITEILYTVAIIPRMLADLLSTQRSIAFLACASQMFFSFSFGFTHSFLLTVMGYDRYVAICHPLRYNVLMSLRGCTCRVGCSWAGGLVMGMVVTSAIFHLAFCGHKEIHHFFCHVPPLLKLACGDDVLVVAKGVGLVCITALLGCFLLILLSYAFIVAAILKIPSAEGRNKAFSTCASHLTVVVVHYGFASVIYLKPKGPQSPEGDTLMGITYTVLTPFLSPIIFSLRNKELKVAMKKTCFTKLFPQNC
How it was run: as §1

[4] = biological target: T4, OR10J1 (Homo sapiens) (UniProt P30954)
T4 sequence (whole entry): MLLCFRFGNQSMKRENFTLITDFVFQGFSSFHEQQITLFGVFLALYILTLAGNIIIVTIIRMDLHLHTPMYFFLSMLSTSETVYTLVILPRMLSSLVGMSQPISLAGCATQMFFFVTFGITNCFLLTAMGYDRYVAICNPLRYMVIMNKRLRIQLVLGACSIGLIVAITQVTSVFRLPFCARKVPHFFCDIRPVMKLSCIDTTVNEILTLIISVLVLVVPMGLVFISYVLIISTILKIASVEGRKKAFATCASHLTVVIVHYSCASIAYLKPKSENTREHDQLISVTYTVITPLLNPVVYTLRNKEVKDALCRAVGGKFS
How it was run: as §1

[5] = biological target: T5, OR10J3 (Homo sapiens) (UniProt Q5JRS4)
T5 sequence (whole entry): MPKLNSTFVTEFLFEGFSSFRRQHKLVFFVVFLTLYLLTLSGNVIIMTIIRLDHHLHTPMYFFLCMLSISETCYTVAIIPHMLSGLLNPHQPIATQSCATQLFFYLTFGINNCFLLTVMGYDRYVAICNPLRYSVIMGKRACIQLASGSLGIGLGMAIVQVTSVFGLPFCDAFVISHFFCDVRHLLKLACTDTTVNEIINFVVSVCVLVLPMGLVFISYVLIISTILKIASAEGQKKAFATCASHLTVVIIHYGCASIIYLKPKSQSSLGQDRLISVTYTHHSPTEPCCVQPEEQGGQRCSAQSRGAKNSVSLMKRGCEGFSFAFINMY
How it was run: as §1

[6] = biological target: T6, OR10J5 (Homo sapiens) (UniProt Q8NHC4)
T6 sequence (whole entry): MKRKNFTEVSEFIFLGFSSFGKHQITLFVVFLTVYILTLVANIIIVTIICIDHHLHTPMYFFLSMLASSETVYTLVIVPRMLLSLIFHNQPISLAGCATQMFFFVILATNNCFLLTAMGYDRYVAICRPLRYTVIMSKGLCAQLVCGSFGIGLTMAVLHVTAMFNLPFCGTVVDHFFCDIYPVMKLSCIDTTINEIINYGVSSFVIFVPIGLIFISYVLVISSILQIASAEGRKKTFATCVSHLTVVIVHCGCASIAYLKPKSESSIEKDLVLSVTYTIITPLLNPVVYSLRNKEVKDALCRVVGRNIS
How it was run: as §1

[7] = biological target: T7, OR10K1 (Homo sapiens) (UniProt Q8NGX5)
T7 sequence (whole entry): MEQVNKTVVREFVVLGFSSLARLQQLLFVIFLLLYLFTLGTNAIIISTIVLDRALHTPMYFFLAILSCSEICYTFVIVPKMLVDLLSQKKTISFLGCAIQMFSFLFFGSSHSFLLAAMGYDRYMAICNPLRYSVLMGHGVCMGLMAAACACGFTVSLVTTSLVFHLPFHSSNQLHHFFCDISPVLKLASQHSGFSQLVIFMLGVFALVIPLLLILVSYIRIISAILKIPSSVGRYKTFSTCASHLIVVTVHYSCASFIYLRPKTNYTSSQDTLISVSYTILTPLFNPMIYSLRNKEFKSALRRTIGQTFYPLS
How it was run: as §1

[8] = biological target: T8, OR10K2 (Homo sapiens) (UniProt Q6IF99)
T8 sequence (whole entry): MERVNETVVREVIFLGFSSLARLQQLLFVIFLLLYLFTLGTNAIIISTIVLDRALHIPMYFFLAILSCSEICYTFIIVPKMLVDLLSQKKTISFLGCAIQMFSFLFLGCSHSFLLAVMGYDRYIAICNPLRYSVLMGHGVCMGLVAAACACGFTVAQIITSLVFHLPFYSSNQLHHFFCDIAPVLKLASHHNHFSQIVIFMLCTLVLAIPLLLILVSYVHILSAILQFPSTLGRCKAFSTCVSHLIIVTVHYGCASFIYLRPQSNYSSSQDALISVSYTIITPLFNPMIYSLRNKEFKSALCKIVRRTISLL
How it was run: as §1

[9] = biological target: T9, OR10P1 (Homo sapiens) (UniProt Q8NGE3)
T9 sequence (whole entry): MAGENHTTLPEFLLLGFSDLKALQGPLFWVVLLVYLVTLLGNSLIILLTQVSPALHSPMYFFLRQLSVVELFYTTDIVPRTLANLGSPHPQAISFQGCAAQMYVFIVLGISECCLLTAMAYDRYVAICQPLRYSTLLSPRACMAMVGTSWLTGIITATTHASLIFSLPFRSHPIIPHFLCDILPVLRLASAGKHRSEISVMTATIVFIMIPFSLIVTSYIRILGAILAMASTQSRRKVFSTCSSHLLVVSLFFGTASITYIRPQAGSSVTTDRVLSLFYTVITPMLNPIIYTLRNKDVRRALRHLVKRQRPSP
How it was run: as §1

[10] = biological target: T10, OR10Q1 (Homo sapiens) (UniProt Q8NGQ4)
T10 sequence (whole entry): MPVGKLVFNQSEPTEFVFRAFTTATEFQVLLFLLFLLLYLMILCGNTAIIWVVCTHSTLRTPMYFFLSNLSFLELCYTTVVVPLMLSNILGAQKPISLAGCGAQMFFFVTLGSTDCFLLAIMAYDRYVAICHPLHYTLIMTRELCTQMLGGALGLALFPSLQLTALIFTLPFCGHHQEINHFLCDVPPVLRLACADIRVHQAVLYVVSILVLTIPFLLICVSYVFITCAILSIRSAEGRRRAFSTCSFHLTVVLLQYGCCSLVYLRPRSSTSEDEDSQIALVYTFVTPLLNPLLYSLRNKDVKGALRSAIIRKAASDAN
How it was run: as §1

Measured: odorant receptor agonist call

CC(CO)CS (stereo not given)
inactive: all assays above
